In ChEMBL document CHEMBL4364301 (Eur J Med Chem, 2019):

Columns and labels:
Type in all cases: functional
[1] = tested on: VCaP; test: Antiproliferative activity against human VCaP cells assessed as T/C value at 3.2 x 10^-1 uM incubated for 96 hrs by propidium iodide based 2D monolayer assay
Outline: (§1)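 VCaP cells in RPMI 1640 with 10% FCS at 37 °C, 5% CO2, seeded 4,000–20,000 cells/well and left 24 h before dosing. Compounds from DMSO stocks were diluted in half-log steps in medium, 10 concentrations 0.0032–100 μM, triplicate wells, max 0.3% DMSO. After 96 h, cells were washed, stained with 7 μg/ml propidium iodide plus 0.1% Triton X-100 for 1–2 h at room temperature, and fluorescence read at ex 530/em 620 nm.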

[2] = tested on: DU-145; test: Antiproliferative activity against human DU145 cells assessed as T/C value at 3.2 x 10^1 uM incubated for 96 hrs by propidium iodide based 2D monolayer assay
Outline: (§2)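 Cells were kept in RPMI 1640 with 25 mM HEPES, 10% FCS and gentamicin at 37 °C under 5% CO2, and plated at 4,000-20,000 cells/well. After 24 h recovery, compound in medium or medium alone (control wells) was added at 10 half-log concentrations from 0.0032 to 100 µM, in triplicate, with at most 0.3% DMSO. After 96 h, wells were PBS-washed, stained with 7 µg/ml PI and 0.1% Triton X-100, and fluorescence read at 530/620 nm. IC50 came from a 4-parameter fit, geometric mean.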

[3] = tested on: LNCaP; test: Antiproliferative activity against human LNCAP cells assessed as T/C value at 1 x 10^1 uM incubated for 96 hrs by propidium iodide based 2D monolayer assay; outline: as §2
[4] = tested on: CWR22R; test: Antiproliferative activity against human 22Rv1 cells assessed as T/C value at 1 x 10^-1 uM incubated for 96 hrs by propidium iodide based 2D monolayer assay; outline: as §2
[5] = tested on: LNCaP; test: Antiproliferative activity against human LNCAP cells assessed as T/C value at 1 x 10^-2 uM incubated for 96 hrs by propidium iodide based 2D monolayer assay; outline: as §2
[6] = tested on: CWR22R; test: Antiproliferative activity against human 22Rv1 cells assessed as reduction in cell growth incubated for 96 hrs by propidium iodide based 2D monolayer assay
Outline: as §2, with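 “After” for “Cells were kept in RPMI 1640 with 25 mM HEPES, 10% FCS and gentamicin at 37 °C under 5% CO2, and plated at 4,000-20,000 cells/well. After”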

[7] = tested on: VCaP; test: Antiproliferative activity against human VCaP cells assessed as T/C value at 1 x 10^-1 uM incubated for 96 hrs by propidium iodide based 2D monolayer assay; outline: as §2
[8] = tested on: LNCaP; test: Antiproliferative activity against human LNCAP cells assessed as T/C value at 3.2 x 10^-2 uM incubated for 96 hrs by propidium iodide based 2D monolayer assay; outline: as §2
[9] = tested on: LNCaP; test: Antiproliferative activity against human LNCAP cells assessed as T/C value at 3.2 uM incubated for 96 hrs by propidium iodide based 2D monolayer assay; outline: as §2
[10] = tested on: CWR22R; test: Antiproliferative activity against human 22Rv1 cells assessed as T/C value at 1 uM incubated for 96 hrs by propidium iodide based 2D monolayer assay; outline: as §2
[11] = tested on: CWR22R; test: Antiproliferative activity against human 22Rv1 cells assessed as T/C value at 3.2 uM incubated for 96 hrs by propidium iodide based 2D monolayer assay; outline: as §2
[12] = tested on: LNCaP; test: Antiproliferative activity against human LNCAP cells assessed as reduction in cell growth incubated for 96 hrs by propidium iodide based 2D monolayer assay
Outline: as §2, with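 “After” for “Cells were kept in RPMI 1640 with 25 mM HEPES, 10% FCS and gentamicin at 37 °C under 5% CO2, and plated at 4,000-20,000 cells/well. After”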

[13] = tested on: VCaP; test: Antiproliferative activity against human VCaP cells assessed as T/C value at 1 x 10^1 uM incubated for 96 hrs by propidium iodide based 2D monolayer assay; outline: as §2
[14] = tested on: VCaP; test: Antiproliferative activity against human VCaP cells assessed as T/C value at 3.2 x 10^-2 uM incubated for 96 hrs by propidium iodide based 2D monolayer assay; outline: as §1
[15] = tested on: VCaP; test: Antiproliferative activity against human VCaP cells assessed as T/C value at 1 x 10^-2 uM incubated for 96 hrs by propidium iodide based 2D monolayer assay; outline: as §2
[16] = tested on: VCaP; test: Antiproliferative activity against human VCaP cells assessed as T/C value at 3.2 x 10^-3 uM incubated for 96 hrs by propidium iodide based 2D monolayer assay; outline: as §1
[17] = tested on: VCaP; test: Antiproliferative activity against human VCaP cells assessed as T/C value at 3.2 x 10^1 uM incubated for 96 hrs by propidium iodide based 2D monolayer assay; outline: as §1
[18] = tested on: VCaP; test: Antiproliferative activity against human VCaP cells assessed as reduction in cell growth incubated for 96 hrs by propidium iodide based 2D monolayer assay; outline: as §1
[19] = tested on: DU-145; test: Antiproliferative activity against human DU145 cells assessed as T/C value at 1 x 10^2 uM incubated for 96 hrs by propidium iodide based 2D monolayer assay; outline: as §2
[20] = tested on: CWR22R; test: Antiproliferative activity against human 22Rv1 cells assessed as T/C value at 3.2 x 10^-2 uM incubated for 96 hrs by propidium iodide based 2D monolayer assay; outline: as §2
[21] = tested on: DU-145; test: Antiproliferative activity against human DU145 cells assessed as reduction in cell growth incubated for 96 hrs by propidium iodide based 2D monolayer assay
Outline: as §2, with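 “After” for “Cells were kept in RPMI 1640 with 25 mM HEPES, 10% FCS and gentamicin at 37 °C under 5% CO2, and plated at 4,000-20,000 cells/well. After”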

[22] = tested on: LNCaP; test: Antiproliferative activity against human LNCAP cells assessed as T/C value at 3.2 x 10^-3 uM incubated for 96 hrs by propidium iodide based 2D monolayer assay; outline: as §2
[23] = tested on: VCaP; test: Antiproliferative activity against human VCaP cells assessed as T/C value at 3.2 uM incubated for 96 hrs by propidium iodide based 2D monolayer assay; outline: as §2
[24] = tested on: LNCaP; test: Antiproliferative activity against human LNCAP cells assessed as T/C value at 1 uM incubated for 96 hrs by propidium iodide based 2D monolayer assay; outline: as §2
[25] = tested on: CWR22R; test: Antiproliferative activity against human 22Rv1 cells assessed as T/C value at 3.2 x 10^1 uM incubated for 96 hrs by propidium iodide based 2D monolayer assay; outline: as §2
[26] = tested on: LNCaP; test: Antiproliferative activity against human LNCAP cells assessed as T/C value at 1 x 10^2 uM incubated for 96 hrs by propidium iodide based 2D monolayer assay; outline: as §2
[27] = tested on: VCaP; test: Antiproliferative activity against human VCaP cells assessed as T/C value at 1 x 10^2 uM incubated for 96 hrs by propidium iodide based 2D monolayer assay; outline: as §2
[28] = tested on: LNCaP; test: Antiproliferative activity against human LNCAP cells assessed as T/C value at 3.2 x 10^1 uM incubated for 96 hrs by propidium iodide based 2D monolayer assay; outline: as §2
[29] = tested on: CWR22R; test: Antiproliferative activity against human 22Rv1 cells assessed as T/C value at 1 x 10^2 uM incubated for 96 hrs by propidium iodide based 2D monolayer assay; outline: as §2
[30] = tested on: VCaP; test: Antiproliferative activity against human VCaP cells assessed as T/C value at 1 uM incubated for 96 hrs by propidium iodide based 2D monolayer assay; outline: as §2
[31] = tested on: DU-145; test: Antiproliferative activity against human DU145 cells assessed as T/C value at 3.2 uM incubated for 96 hrs by propidium iodide based 2D monolayer assay; outline: as §2
[32] = tested on: CWR22R; test: Antiproliferative activity against human 22Rv1 cells assessed as T/C value at 3.2 x 10^-1 uM incubated for 96 hrs by propidium iodide based 2D monolayer assay; outline: as §2
[33] = tested on: LNCaP; test: Antiproliferative activity against human LNCAP cells assessed as T/C value at 1 x 10^-1 uM incubated for 96 hrs by propidium iodide based 2D monolayer assay; outline: as §2
[34] = tested on: CWR22R; test: Antiproliferative activity against human 22Rv1 cells assessed as T/C value at 3.2 x 10^-3 uM incubated for 96 hrs by propidium iodide based 2D monolayer assay; outline: as §2
[35] = tested on: CWR22R; test: Antiproliferative activity against human 22Rv1 cells assessed as T/C value at 1 x 10^-2 uM incubated for 96 hrs by propidium iodide based 2D monolayer assay; outline: as §2
[36] = tested on: LNCaP; test: Antiproliferative activity against human LNCAP cells assessed as T/C value at 3.2 x 10^-1 uM incubated for 96 hrs by propidium iodide based 2D monolayer assay; outline: as §2

For `CNC(=O)c1ccc(N2C(=S)N(c3ccc(C#N)c(C(F)(F)F)c3)C(=O)C2(C)C)cc1F` [ENZALUTAMIDE], which T/C [1] is on record?
The T/C was 88%.

And the T/C [2]?
Its T/C is 84%.

What about the T/C [3] of the same compound?
The T/C was 57%.

What about the T/C [4] of the same compound?
Its T/C is 93%.

And the T/C [5]?
The T/C was 92%.

And the Activity [6]?
Its Activity is “Dose-dependent effect”.

What about the IC70 ([6]; 22Rv1, 96 h) of the same compound?
Its IC70 is 36.5 µM.

What about the T/C [7] of the same compound?
Its T/C is 101%.

And the T/C [8]?
Its T/C is 100%.

What about the T/C [9] of the same compound?
Its T/C is 69%.

And the T/C [10]?
The T/C was 93%.

And the T/C [11]?
Its T/C is 88%.

And the Activity [12]?
Its Activity is “Dose-dependent effect”.

And the IC70 [12]?
The IC70 was 31.7 µM.

What about the T/C [13] of the same compound?
Its T/C is 85%.

And the T/C [14]?
Its T/C is 104%.

And the T/C [15]?
The T/C was 106%.

And the T/C [16]?
Its T/C is 106%.

What about the T/C [17] of the same compound?
Its T/C is 85%.

And the Activity [18]?
Its Activity is “Dose-dependent effect”.

What about the IC50 [18] of the same compound?
Its IC50 is 53 µM.

And the IC70 [18]?
The IC70 was greater than 100 µM.

And the T/C [19]?
The T/C was 19%.

What about the T/C [20] of the same compound?
The T/C was 99%.

And the Activity [21]?
Its Activity is “Dose-dependent effect”.

What about the IC50 ([21]; DU-145, 96 h) of the same compound?
The IC50 was 32.3 µM.

And the IC70 ([21]; DU-145, 96 h)?
The IC70 was 71.1 µM.

What about the T/C [22] of the same compound?
The T/C was 101%.

What about the T/C [23] of the same compound?
The T/C was 85%.

What about the T/C [24] of the same compound?
The T/C was 65%.

What about the T/C [25] of the same compound?
Its T/C is 57%.

What about the T/C [26] of the same compound?
The T/C was 6%.

What about the T/C [27] of the same compound?
The T/C was 44%.

What about the T/C [28] of the same compound?
The T/C was 28%.

And the T/C [29]?
Its T/C is 13%.

And the T/C [30]?
Its T/C is 85%.

What about the T/C [31] of the same compound?
Its T/C is 120%.

What about the T/C [32] of the same compound?
The T/C was 96%.

And the T/C [33]?
Its T/C is 89%.

And the T/C [34]?
Its T/C is 96%.

And the T/C [35]?
The T/C was 98%.

What about the T/C [36] of the same compound?
The T/C was 77%.
